{"source": "PubChem BioAssay AID1453", "about": "(NMMLSC, 2008)", "molecular_target": "Broad substrate specificity ATP-binding cassette transporter ABCG2 (Homo sapiens) (UniProt Q9UNQ0)", "sequence (Q9UNQ0 whole entry, looked up)": "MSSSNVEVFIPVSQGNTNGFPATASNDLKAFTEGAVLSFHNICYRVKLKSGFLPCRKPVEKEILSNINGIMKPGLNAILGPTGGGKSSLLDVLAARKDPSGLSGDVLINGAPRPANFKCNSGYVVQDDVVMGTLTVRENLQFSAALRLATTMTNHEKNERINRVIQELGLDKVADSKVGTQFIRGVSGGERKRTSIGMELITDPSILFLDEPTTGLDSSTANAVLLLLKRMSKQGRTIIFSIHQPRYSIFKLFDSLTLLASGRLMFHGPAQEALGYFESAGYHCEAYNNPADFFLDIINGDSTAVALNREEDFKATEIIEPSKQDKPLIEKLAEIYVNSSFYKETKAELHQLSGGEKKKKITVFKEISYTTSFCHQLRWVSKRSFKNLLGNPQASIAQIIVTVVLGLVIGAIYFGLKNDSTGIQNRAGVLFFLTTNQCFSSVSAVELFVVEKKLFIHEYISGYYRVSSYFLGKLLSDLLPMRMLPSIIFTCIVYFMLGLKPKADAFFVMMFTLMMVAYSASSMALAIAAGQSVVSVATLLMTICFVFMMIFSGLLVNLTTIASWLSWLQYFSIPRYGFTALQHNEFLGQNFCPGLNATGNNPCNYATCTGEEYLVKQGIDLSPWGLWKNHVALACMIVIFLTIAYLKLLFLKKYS", "test": "blockers of JC-1 export by ABCG2 – single point, IgMXP3 cells, ABCB1 counter-screen paired, confirmation (AID 1453);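 further: 0% = DMSO wells and 100% = nicardipine pump inhibitor wells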", "settings": "JC-1 efflux, flow cytometry, at 6.6 µM, hits give high values", "outline": "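Assay system: ABCG2-expressing IgMXP3 cells / Input: 3 million cells per mL final in well / Compound dosing: 6.6 µM single dose / Schedule: 10 min exposure at 25 °C / Measured by: high-throughput flow cytometry, JC-1 green median fluorescence, 530 ± 20 nm / Read-out basis: percent efflux inhibition scaled between DMSO and nicardipine, autofluorescence-corrected / Controls: nicardipine high, DMSO low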", "note": "The list shows a part of the results. A number with no mark means an inactive call.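 How the source made its calls: active means inhibition above 50%; inactive means the rest.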"}
{"smiles": "COC(=O)COc1cc(C)cc2oc(=O)c3c(c12)CCCC3", "values": [{"measurement": "inhibition", "value": 22.6, "unit": "%"}]}
